Measurements reported in ChEMBL document CHEMBL4251709, “Synthesis, Biological Investigation, and Structural Revision of Sielboldianin A” (J Nat Prod, 2018).

Columns and labels:
K562 = assay: Cytotoxicity against human K562 cells assessed as inhibition of cell growth after 5 days by MTT assay; type: cell-based; conditions: K562, 120 h
In short: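 K562 cells kept in antibiotic-free RPMI with 2-mercaptoethanol (2 μM), L-glutamine (2 mM) and 10% FCS. 100 μL of cells at 40 000 cells/mL were mixed with 100 μL of serially diluted compound (DMSO stock) in medium, with a drug-free control. Incubation 5 days, 37 °C, 5% CO2. MTT (3 mg/mL) for 3 h, formazan taken up in DMSO, read at 540 and 690 nm. IC50 as % of control growth, three experiments.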

HepG2 [1] = assay: Antioxidant activity in human HepG2 cells assessed as inhibition of cumene hydroperoxide-mediated lipid peroxidation incubated for 60 mins followed by cumOOH addition for 60 mins measured for 60 mins by C11-BODIPY probe based fluorescence assay; type: functional, cell-based; conditions: HepG2, 1 h
In short: (§1)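 HepG2 cells grown in MEM Earle's with gentamycin, L-alanyl-L-glutamine, nonessential amino acids, sodium pyruvate and 10% FBS at 37 °C, 5% CO2. 80 000 cells per well were seeded 24 h ahead, ~50% confluent at testing. Sesquiterpenoids were dissolved in DMSO, giving 1% DMSO final in all wells including controls. IC50 from dose–response Hill-slope fit, three experiments, mean ± SD.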

HepG2 [2] = assay: Antioxidant activity in human HepG2 cells assessed as inhibition of ABAP-induced peroxyl radical generation incubated for 60 mins measured for 60 mins by DCFH-DA probe based fluorescence assay; type: functional, cell-based; conditions: HepG2, 1 h; in short: as §1

Structure (SMILES): Cc1ccc([C@]2(C)CC[C@@H](C(C)(C)O)O2)cc1
- IC50 (K562): > 50 µM
- IC50 (HepG2 [1]): > 100 µM
- IC50 (HepG2 [2]): > 100 µM

Structure (SMILES): O=c1c(O)c(-c2ccc(O)c(O)c2)oc2cc(O)cc(O)c12 [QUERCETIN]
- IC50 (K562): 2.5 µM
- IC50 (HepG2 [1]): 12 µM
- IC50 (HepG2 [2]): 65 µM

Structure (SMILES): CC(C)=CCC[C@](C)(O)c1ccc(C)cc1
- IC50 (K562): > 50 µM
- IC50 (HepG2 [1]): > 100 µM
- IC50 (HepG2 [2]): > 100 µM

Structure (SMILES): Cc1ccc([C@]2(C)CC[C@@H](C(C)(C)O)O2)cc1O
- IC50 (K562): > 50 µM
- IC50 (HepG2 [1]): 31 µM
- IC50 (HepG2 [2]): 18 µM
